# Data published in ChEMBL document CHEMBL4715832, “Isoquinoline-based biaryls as a robust scaffold for microtubule inhibitors” (Eur J Med Chem, 2020).
# Activity calls are given as the source filed them. The calls are words filed in the database; no cut-off is given here.
# What was measured:
# HeLa [1] = experiment: Antiproliferative activity against human HeLa cells assessed as reduction in cell growth after 48 hrs by resazurin dye based fluorescence assay; type: functional
# In short: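 HeLa cells grown in DMEM with 10% FCS and penicillin/streptomycin, 37 °C, 5% CO2. Seeded 5,000 cells/well, treated 24 h later with DMSO 1% final, then incubated 48 h. Resazurin reduction to resorufin measured over 3 h at 37 °C by fluorescence (ex 544/em 590 nm). Normalised to cosolvent control (100%) and cell-free wells (0%). Means of at least three independent experiments.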
# HeLa [2] = experiment: Induction of microtubule network depolymerization in human HeLa cells after 24 hrs by immunofluorescence staining based confocal microscopic analysis; type: cell-based
# In short: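 HeLa cells seeded on glass coverslips (50,000 cells/well), allowed to adhere 18 h, then treated 24 h. Fixed with 0.5% glutaraldehyde, quenched with 0.1% NaBH4, blocked with PBS + 10% FCS. Stained with rabbit anti-alpha-tubulin (1:400, 1 h), then Alexa Fluor 488 anti-rabbit secondary, with DAPI nuclear counterstain. Imaged by confocal microscopy, including z-stack projections.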
# tubulin (Sus scrofa) = experiment: Inhibition of porcine tubulin polymerization at 20 uM preincubated for 10 mins followed by GTP addition by turbidimetric method
# HL-60 = experiment: Antiproliferative activity against human HL-60 cells assessed as reduction in cell growth after 24 hrs by MTT assay; type: functional, cell-based; details: HL-60, 24 h
# In short: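 HL-60 cells grown in RPMI 1640 with 10% FCS, no antibiotics, 37 °C, 5% CO2. Seeded 9,000 cells/well, treated 24 h later with DMSO cosolvent at 1% final. After 24 h, MTT 0.5 mg/mL for 2 h, absorbance read. Normalised to cosolvent control (100%) and Triton X-100-treated cells (0%). Means of at least three independent experiments.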
# [3] = Stability in human liver microsomes assessed as parent compound remaining at 2 uM measured immediately in presence of cofactor; type: ADME, Microsome; details: read-out: Stabilty
# [4] = Stability in human liver microsomes assessed as parent compound remaining at 2 uM measured after 10 mins in presence of cofactor; type: ADME, Microsome; details: read-out: Stabilty
# [5] = Stability in human liver microsomes assessed as parent compound remaining at 2 uM measured after 20 mins in presence of cofactor; type: ADME, Microsome; details: read-out: Stabilty
# [6] = Stability in human liver microsomes assessed as parent compound remaining at 2 uM measured after 30 mins in presence of cofactor; type: ADME, Microsome; details: read-out: Stabilty
# [7] = Stability in human liver microsomes assessed as parent compound remaining at 2 uM measured after 40 mins in presence of cofactor; type: ADME, Microsome; details: read-out: Stabilty
# [8] = Half life in human liver microsomes at 2 uM; type: ADME, Microsome
# [9] = Stability in human liver microsomes assessed as parent compound remaining at 2 uM measured immediately in absence of cofactor; type: ADME, Microsome; details: read-out: Stabilty
# [10] = Stability in human liver microsomes assessed as parent compound remaining at 2 uM measured after 40 mins in absence of cofactor; type: ADME, Microsome; details: read-out: Stabilty
# CYP1A2 = biological target: T1, CYP1A2 (Homo sapiens, UniProt P05177); experiment: Inhibition of human CYP1A2 at 10 uM relative to control; type: ADME
# T1 sequence (P05177 whole entry): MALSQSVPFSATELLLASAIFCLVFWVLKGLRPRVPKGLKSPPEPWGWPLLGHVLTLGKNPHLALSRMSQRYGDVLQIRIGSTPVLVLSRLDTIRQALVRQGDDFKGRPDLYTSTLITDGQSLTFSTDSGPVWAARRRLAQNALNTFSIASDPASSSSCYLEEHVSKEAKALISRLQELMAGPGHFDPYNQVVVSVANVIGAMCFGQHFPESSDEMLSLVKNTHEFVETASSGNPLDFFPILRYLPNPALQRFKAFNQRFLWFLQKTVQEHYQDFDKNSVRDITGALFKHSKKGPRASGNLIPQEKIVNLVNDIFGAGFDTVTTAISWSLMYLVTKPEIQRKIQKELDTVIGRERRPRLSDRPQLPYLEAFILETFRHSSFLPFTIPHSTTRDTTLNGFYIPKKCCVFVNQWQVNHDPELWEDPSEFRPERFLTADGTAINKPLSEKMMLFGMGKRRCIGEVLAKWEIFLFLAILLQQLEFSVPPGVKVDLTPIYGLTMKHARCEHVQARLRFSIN
# In short: (§1)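 Inhibition measured against five human cytochrome P450 isoforms, with test compound at 10 µM, applied as the dephosphorylated phenol.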
# CYP2D6 = CYP2D6 (Homo sapiens, UniProt P10635); experiment: Inhibition of human CYP2D6 at 10 uM relative to control; type: ADME; in short: as §1
# CYP2C9 = CYP2C9 (Homo sapiens, UniProt P11712); experiment: Inhibition of human CYP2C9 at 10 uM relative to control; type: ADME; in short: as §1
# CYP2C19 = CYP2C19 (Homo sapiens, UniProt P33261); experiment: Inhibition of human CYP2C19 at 10 uM relative to control; type: ADME; in short: as §1
# CYP3A4 = CYP3A4 (Homo sapiens, UniProt P08684); experiment: Inhibition of human CYP3A4 at 10 uM relative to control; type: ADME; in short: as §1
# hERG (KCNH2) [11] = biological target: T2, hERG (KCNH2) (Homo sapiens, UniProt Q12809); experiment: Inhibition of human ERG at 25 uM by fluorescence polarization assay relative to control
# In short: (§2)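 hERG channel inhibition measured with a fluorescence polarisation reporter assay, applied to the dephosphorylated phenol.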
# hERG (KCNH2) [12] = biological target: T2, hERG (KCNH2); experiment: Inhibition of human ERG at 5 uM by fluorescence polarization assay relative to control; in short: as §2
# hERG (KCNH2) [13] = biological target: T2, hERG (KCNH2); experiment: Inhibition of human ERG at 1 uM by fluorescence polarization assay relative to control; in short: as §2
# [14] = test system: liver microsomes (Mus musculus); experiment: Half life in mouse liver microsomes at 2 uM
# [15] = test system: liver microsomes (Mus musculus); experiment: Stability in mouse liver microsomes assessed as parent compound remaining at 2 uM measured immediately in absence of cofactor; details: read-out: Stabilty
# [16] = test system: liver microsomes (Mus musculus); experiment: Stability in mouse liver microsomes assessed as parent compound remaining at 2 uM measured immediately in presence of cofactor; details: read-out: Stabilty
# [17] = test system: liver microsomes (Mus musculus); experiment: Stability in mouse liver microsomes assessed as parent compound remaining at 2 uM measured after 40 mins in absence of cofactor; details: read-out: Stabilty
# [18] = test system: liver microsomes (Mus musculus); experiment: Stability in mouse liver microsomes assessed as parent compound remaining at 2 uM measured after 10 mins in presence of cofactor; details: read-out: Stabilty
# [19] = test system: liver microsomes (Mus musculus); experiment: Stability in mouse liver microsomes assessed as parent compound remaining at 2 uM measured after 20 mins in presence of cofactor; details: read-out: Stabilty
# [20] = test system: liver microsomes (Mus musculus); experiment: Stability in mouse liver microsomes assessed as parent compound remaining at 2 uM measured after 30 mins in presence of cofactor; details: read-out: Stabilty
# [21] = test system: liver microsomes (Mus musculus); experiment: Stability in mouse liver microsomes assessed as parent compound remaining at 2 uM measured after 40 mins in presence of cofactor; details: read-out: Stabilty
# Homo sapiens = species: Homo sapiens; experiment: Inhibition of porcine tubulin polymerization at 16 uM preincubated for 10 mins followed by GTP addition by turbidimetric method
# In short: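 Purified porcine brain tubulin (99% purity) pre-incubated 10 min at 37 °C with compound at 16 µM in buffer containing 3% DMSO and 10% glycerol. Polymerisation started at time zero by adding GTP to 1 mM. Absorbance at 340 nm followed over time at 37 °C as the turbidity read-out.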
# [22] = Solubility of compound in aqueous buffer; type: physicochemical
# HeLa [23] = experiment: Induction of microtubule network depolymerization in human HeLa cells assessed as accumulation of rounded cells at 120 nM after 24 hrs by immunofluorescence staining based confocal microscopic analysis; type: cell-based
# In short: (§3)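 HeLa cells on glass coverslips (50,000/well), adhered 18 h, then treated 24 h (DMSO 1% final). Fixed with 0.5% glutaraldehyde, quenched with 0.1% NaBH4, blocked in PBS + 10% FCS. Stained with rabbit anti-alpha-tubulin (1:400, 1 h) and Alexa 488 goat anti-rabbit secondary, with DAPI nuclear counterstain. Imaged by confocal microscopy with z-stack projections.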
# HeLa [24] = experiment: Induction of microtubule network depolymerization in human HeLa cells assessed as induction of mitotic arrest at 120 nM after 24 hrs by immunofluorescence staining based confocal microscopic analysis; type: cell-based; in short: as §3
# HeLa [25] = experiment: Induction of microtubule network depolymerization in human HeLa cells assessed as appearance of defective spindles at 120 nM after 24 hrs by immunofluorescence staining based confocal microscopic analysis; type: cell-based; in short: as §3
# HeLa [26] = experiment: Induction of microtubule network depolymerization in human HeLa cells assessed as appearance of defective chromosome alignment at 120 nM after 24 hrs by immunofluorescence staining based confocal microscopic analysis; type: cell-based; in short: as §3
# HeLa [27] = experiment: Cell cycle arrest in human HeLa cells assessed as accumulation at G2/M phase at 500 nM measured after 24 hrs by propidium iodide staining based flow cytometry; type: functional
# In short: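 HeLa cells seeded 50,000/well, treated 24 h; collected, stained with 2 mg/mL propidium iodide at 4 °C for 30 min, analysed by flow cytometry (30,000 cells per condition); cells assigned to sub-G1, G1, S and G2/M by DNA content (PI signal). DMSO cosolvent 1% final.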
# HeLa [28] = experiment: Inhibition of tubulin polymerization in human HeLa cells harboring EB3-YFP plasmid assessed as disappearance of […] comet at 10 uM after 2 mins by microscopic analysis; type: cell-based
# In short: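 HeLa cells (12,000/well) transiently transfected 24 h after seeding with EB3-YFP plasmid, imaged 24 h later by spinning-disc confocal at 37 °C, 5% CO2 (514 nm, 300 ms exposure, 45 frames/min). Five reference frames taken, compound added, 2 min incubation, then 5 more frames. EB3 comets counted by maxima detection; 7 cells from three independent trials.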
# [29] = Toxicity in ip dosed Balb/c mouse; type: organism-based; details: in vivo
# In short: (§4)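 Single-administration dose escalation in male and female Balb/c mice, given i.p. or i.v., to find the maximal tolerated dose of the phosphate prodrug.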
# [30] = Toxicity in iv dosed Balb/c mouse; type: organism-based; details: in vivo; in short: as §4
# [31] = Toxicity in Balb/c mouse at 25 mg/kg, ip administered at 48 hrs interval for 3 times; type: organism-based; details: in vivo
# In short: (§5)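 Male and female Balb/c mice dosed 3 times at 48 h intervals with 25 mg/kg of the phosphate prodrug, by the route named, and monitored for tolerability.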
# [32] = Toxicity in Balb/c mouse at 25 mg/kg, iv administered at 48 hrs interval for 3 times; type: organism-based; details: in vivo; in short: as §5
# T2 sequence (Q12809 whole entry): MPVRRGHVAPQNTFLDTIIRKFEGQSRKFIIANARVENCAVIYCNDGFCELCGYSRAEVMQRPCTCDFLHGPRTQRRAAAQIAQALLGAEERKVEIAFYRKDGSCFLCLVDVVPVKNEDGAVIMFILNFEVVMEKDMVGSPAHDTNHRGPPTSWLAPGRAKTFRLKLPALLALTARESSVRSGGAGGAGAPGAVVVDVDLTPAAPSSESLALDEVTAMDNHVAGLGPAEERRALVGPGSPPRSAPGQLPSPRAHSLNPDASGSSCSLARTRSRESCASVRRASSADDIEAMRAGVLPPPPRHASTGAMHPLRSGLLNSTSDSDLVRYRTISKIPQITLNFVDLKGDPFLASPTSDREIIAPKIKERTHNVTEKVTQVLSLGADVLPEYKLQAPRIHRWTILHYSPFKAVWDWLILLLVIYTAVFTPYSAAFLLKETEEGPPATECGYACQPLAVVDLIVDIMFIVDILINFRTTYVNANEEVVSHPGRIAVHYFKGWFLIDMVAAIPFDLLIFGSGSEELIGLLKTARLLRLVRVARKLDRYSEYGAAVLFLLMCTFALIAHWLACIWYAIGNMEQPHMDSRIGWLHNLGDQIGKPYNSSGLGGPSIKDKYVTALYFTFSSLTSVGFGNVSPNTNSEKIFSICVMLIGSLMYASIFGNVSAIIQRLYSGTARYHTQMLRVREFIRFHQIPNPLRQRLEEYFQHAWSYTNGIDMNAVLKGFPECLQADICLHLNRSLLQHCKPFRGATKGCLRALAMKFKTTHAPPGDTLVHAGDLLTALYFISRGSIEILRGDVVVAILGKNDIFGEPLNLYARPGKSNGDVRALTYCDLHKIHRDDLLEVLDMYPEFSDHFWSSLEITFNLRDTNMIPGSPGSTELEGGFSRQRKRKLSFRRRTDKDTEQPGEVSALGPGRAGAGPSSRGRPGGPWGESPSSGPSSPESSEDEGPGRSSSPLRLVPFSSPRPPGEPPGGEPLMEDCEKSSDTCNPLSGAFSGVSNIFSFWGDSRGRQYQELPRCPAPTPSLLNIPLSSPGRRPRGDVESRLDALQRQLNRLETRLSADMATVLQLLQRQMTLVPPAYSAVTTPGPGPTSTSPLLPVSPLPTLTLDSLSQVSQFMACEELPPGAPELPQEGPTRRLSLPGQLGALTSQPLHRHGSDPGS
# Sequence of CYP2C9 (P11712 whole entry): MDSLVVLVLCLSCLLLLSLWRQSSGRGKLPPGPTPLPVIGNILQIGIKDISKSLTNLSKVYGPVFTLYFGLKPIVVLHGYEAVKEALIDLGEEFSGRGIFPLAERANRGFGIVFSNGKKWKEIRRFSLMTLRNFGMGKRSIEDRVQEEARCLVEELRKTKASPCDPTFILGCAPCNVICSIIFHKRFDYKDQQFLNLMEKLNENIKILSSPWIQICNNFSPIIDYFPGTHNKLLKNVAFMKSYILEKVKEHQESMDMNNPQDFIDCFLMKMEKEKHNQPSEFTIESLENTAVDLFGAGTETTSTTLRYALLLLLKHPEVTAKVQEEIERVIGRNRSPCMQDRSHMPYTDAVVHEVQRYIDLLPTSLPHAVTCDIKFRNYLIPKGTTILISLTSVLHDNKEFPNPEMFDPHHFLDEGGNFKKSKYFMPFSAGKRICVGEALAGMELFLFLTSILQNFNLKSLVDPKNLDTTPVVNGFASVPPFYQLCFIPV
# Sequence of CYP2C19 (P33261 whole entry): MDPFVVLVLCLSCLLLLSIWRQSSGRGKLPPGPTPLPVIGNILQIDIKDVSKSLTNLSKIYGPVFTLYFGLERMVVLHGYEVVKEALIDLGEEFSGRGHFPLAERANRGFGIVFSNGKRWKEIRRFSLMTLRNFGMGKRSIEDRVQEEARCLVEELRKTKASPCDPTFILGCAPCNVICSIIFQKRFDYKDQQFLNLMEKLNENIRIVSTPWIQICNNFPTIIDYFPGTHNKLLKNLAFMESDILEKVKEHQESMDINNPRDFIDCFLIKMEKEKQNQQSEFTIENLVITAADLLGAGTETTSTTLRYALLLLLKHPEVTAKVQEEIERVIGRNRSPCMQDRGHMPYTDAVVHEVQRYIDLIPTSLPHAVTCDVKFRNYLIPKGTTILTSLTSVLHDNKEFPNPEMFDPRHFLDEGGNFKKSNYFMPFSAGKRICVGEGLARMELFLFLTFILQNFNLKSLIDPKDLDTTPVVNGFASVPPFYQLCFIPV
# Sequence of CYP2D6 (P10635 whole entry): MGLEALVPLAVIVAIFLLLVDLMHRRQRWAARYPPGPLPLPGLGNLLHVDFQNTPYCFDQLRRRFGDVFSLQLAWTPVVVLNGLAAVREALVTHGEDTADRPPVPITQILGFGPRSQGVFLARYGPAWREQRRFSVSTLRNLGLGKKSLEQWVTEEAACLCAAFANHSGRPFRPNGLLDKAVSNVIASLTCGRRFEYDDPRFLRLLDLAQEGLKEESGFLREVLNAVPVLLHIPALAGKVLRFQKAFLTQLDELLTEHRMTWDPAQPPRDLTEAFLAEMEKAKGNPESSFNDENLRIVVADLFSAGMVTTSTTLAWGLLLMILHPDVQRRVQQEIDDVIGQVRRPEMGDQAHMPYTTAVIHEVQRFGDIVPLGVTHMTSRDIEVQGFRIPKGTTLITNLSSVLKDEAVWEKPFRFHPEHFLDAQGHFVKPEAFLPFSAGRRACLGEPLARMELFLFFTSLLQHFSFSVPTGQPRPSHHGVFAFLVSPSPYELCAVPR
# Sequence of CYP3A4 (P08684 whole entry): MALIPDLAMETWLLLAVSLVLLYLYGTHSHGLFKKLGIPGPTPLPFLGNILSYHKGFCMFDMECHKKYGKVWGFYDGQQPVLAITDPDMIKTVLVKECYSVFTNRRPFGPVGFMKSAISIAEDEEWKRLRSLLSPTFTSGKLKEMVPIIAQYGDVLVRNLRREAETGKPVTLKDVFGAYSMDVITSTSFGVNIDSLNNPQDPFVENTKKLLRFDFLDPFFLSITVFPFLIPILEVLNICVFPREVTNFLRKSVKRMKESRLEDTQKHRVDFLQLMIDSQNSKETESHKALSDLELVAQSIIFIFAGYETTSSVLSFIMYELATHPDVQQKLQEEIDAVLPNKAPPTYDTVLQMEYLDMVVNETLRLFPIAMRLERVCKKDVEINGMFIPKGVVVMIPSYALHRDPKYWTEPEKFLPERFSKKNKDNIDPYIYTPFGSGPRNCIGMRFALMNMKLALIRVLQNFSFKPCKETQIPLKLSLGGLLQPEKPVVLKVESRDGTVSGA
structure (smiles),measurement,setting,value
COc1ccc2cc[n+](C)c(-c3cc(OC)c(OC)c(OC)c3)c2c1,EC50,HeLa [1],> 30000 nM
same,Activity,HeLa [2],inactive
COc1cc2c(-c3cc(OC)c(OC)c(OC)c3)nccc2cc1F,Activity,HeLa [1],Dose-dependent effect
same,EC50,HeLa [1],280 nM
same,Activity,HeLa [2],Dose-dependent effect
same,inhibition,tubulin (Sus scrofa),Active
COc1ccc(C(=O)c2nccc3c(OC)c(OC)c(OC)cc23)cc1,EC50,HeLa [1],> 80000 nM
COc1cc2c(-c3cc(OC)c(OC)c(OC)c3)nccc2cc1O,Activity,HeLa [1],Dose-dependent effect
same,EC50,HeLa [1],120 nM
same,EC50,HL-60,340 nM
same,"remaining at 0 min, 2 µM",[3],100%
same,"remaining at 10 min, 2 µM",[4],99%
same,"remaining at 20 min, 2 µM",[5],84%
same,"remaining at 0.5 h, 2 µM",[6],75%
same,"remaining at 40 min, 2 µM",[7],69%
same,half-life at 2 µM,[8],1.13 h
same,"remaining at 0 min, 2 µM",[9],100%
same,"remaining at 40 min, 2 µM",[10],98%
same,inhibition at 10 µM,CYP1A2,-4%
same,inhibition at 10 µM,CYP2D6,19%
same,inhibition at 10 µM,CYP2C9,16%
same,inhibition at 10 µM,CYP2C19,-49%
same,inhibition at 10 µM,CYP3A4,13%
same,inhibition at 25 µM,hERG (KCNH2) [11],-5%
same,inhibition at 5 µM,hERG (KCNH2) [12],-18%
same,inhibition at 1 µM,hERG (KCNH2) [13],-3%
same,half-life at 2 µM,[14],1.12 h
same,"remaining at 0 min, 2 µM",[15],100%
same,"remaining at 0 min, 2 µM",[16],100%
same,"remaining at 40 min, 2 µM",[17],105%
same,"remaining at 10 min, 2 µM",[18],93%
same,"remaining at 20 min, 2 µM",[19],82%
same,"remaining at 0.5 h, 2 µM",[20],73%
same,"remaining at 40 min, 2 µM",[21],67%
COc1cc2c(c(OC)c1OC)-c1ccc(OC)c(=O)cc1[C@@H](NC(C)=O)CC2,inhibition,Homo sapiens,Active
COc1cc2ccnc(-c3cc(OC)c(OC)c(OC)c3)c2cc1OC,EC50,HeLa [1],> 20000 nM
same,Activity,HeLa [2],Dose-dependent effect
COc1cc2c(-c3cc(OC)c(OC)c(OC)c3)nccc2cc1OP(=O)([O-])[O-].[Na+].[Na+],Activity,HeLa [1],Dose-dependent effect
same,EC50,HeLa [1],170 nM
same,solubility,[22],> 10 mM
same,EC50,HL-60,570 nM
same,Activity,HeLa [2],Dose-dependent effect
same,Activity,HeLa [23],Active
same,Activity,HeLa [24],Active
same,Activity,HeLa [25],Active
same,Activity,HeLa [26],Active
same,Activity,HeLa [27],Active
same,inhibition,HeLa [28],Active
same,MTD,[29],32 mg/kg
same,MTD,[30],50 mg/kg
same,Activity,[31],Non-Toxic
same,Activity,[32],Non-Toxic
COc1cccc(-c2nccc3c(OC)c(OC)c(OC)cc23)c1,EC50,HeLa [1],15000 nM
